From PubChem
Sampled rows, rich in hits. Any-hit rate of the full collection: about 3.7%.
hERG protect = shields human hERG channel from block by proarrhythmic agents | activation (rescue from dofetilide block), less the hit threshold, % at 10 µM | AID 1511 | Q12809 | CHO-hERG, FluxOR thallium flux, dofetilide IC70 present | 310,000 tested, 0.51% active;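 active means activation above the mean of controls blocked by dofetilide plus 5 SD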;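 further: thallium influx through hERG after potassium depolarization seen as dye fluorescence rise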
KCNQ1 inh = blocks the human KCNQ1 potassium channel | B-score at 10 µM | AID 2642 | 310,000 tested, 1.3% active | CHO-K1 KCNQ1, FluxOR thallium flux fluorescence; stronger effect = higher value | P51787;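 active means compounds whose thallium flux B-score, printed positive for inhibition, exceeds three library SD while starting fluorescence stays within three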;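 further: channel opened by potassium depolarization with thallium stimulus after 20 min compound exposure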
KCNQ1 act = potentiators or activators of human KCNQ1 potassium channel. P51787. CHO-K1 KCNQ1, thallium flux FluxOR fluorescence; stronger effect = higher value. B-score at 10 µM. 310,000 tested, 0.35% active. AID 2648;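 active means fluorescence ratio B-score, a plate-corrected score, at least three library SD, with initial intensity B-score within 5 SD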
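System: Stable KCNQ1 CHO-K1 line | Incubation: 90 min dye loading and 20 min compound exposure, both at room temperature | Measure: Ratio B score | Medium: Assay buffer for compound exposure, DMSO matched across wells | Compound dosing: Single-concentration screen | Probe or stimulus: K+/Tl+ depolarizing stimulus | Measured by: Kinetic FluxOR fluorescence, 10 s baseline plus 110 s post-stimulus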
KCNK9 inh = blocks the human KCNK9 two-pore domain potassium channel. Q9NPC2. HEK293 KCNK9, FluxOR thallium flux fluorescence; stronger effect = lower value. B-score at 10 µM. 310,000 tested, 1.2% active;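 active means ratio B-score over 3 SD below the library mean, with starting fluorescence within 5 SD of its mean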;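 further: negative B-score means less thallium flux so channel inhibition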
Target sequence (Q9NPC2 whole entry, looked up, the tested form may be a part): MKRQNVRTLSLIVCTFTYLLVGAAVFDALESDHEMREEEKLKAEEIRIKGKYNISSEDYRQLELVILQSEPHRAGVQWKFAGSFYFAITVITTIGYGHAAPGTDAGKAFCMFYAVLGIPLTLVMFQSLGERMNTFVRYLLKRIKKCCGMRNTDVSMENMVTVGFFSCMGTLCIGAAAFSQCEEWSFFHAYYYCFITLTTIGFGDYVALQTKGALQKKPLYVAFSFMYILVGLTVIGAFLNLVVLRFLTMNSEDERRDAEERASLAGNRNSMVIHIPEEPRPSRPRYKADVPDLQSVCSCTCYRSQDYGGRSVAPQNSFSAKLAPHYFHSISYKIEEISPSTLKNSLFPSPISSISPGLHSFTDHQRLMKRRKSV
Kir21 inh = Kir2.1 (mouse) channel inhibition; P35561; HEK293-Kir2.1, FluxOR thallium flux fluorescence; stronger effect = lower value; B-score at 10 µM; 310,000 tested, 0.85% active;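 active means fluorescence ratio B-score at or below minus 3 SD of library scores, with starting-brightness B-score within 2 SD, cut at about -4.2 in these data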;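 further: channel flux triggered by added potassium and thallium sulfate stimulus; B-score of peak minus minimum fluorescence over baseline after thallium stimulus; more negative B-score means stronger Kir2.1 block with less thallium influx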
KCNK3 block = human KCNK3 channel inhibition, primary screen. 340,000 tested, 0.84% active. B-score at 10 µM. CHO-KCNK3 thallium flux, FluxOR fluorescence; stronger effect = lower value. AID 602410. O14649;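 active means B-score under library mean minus 4 SD, starting fluorescence ratio at most library mean plus 5 SD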;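 further: more negative B-score means stronger inhibition of thallium flux through KCNK3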
Target sequence (O14649 whole entry, looked up): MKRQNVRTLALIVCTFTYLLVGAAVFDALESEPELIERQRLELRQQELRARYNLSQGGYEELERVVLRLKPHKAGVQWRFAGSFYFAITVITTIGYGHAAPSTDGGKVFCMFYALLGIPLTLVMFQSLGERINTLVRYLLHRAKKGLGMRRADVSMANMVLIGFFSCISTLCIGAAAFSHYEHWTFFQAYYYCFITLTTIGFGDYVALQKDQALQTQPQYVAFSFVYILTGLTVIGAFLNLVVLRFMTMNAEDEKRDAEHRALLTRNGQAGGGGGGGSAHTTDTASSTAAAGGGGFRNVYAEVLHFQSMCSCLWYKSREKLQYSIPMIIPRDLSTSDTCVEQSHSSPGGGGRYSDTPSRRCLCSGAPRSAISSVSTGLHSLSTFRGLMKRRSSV
KCNK9 block conf = human KCNK9 inhibitor confirmation; 4,900 tested, 43% active; AID 492992; inhibition, % at 10 µM; HEK293 KCNK9 cells, FluxOR thallium flux fluorescence; shares compounds with KCNK9 inh;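 active means thallium signal inhibited by more than 5 SD of the compound-free buffer control wells, on both duplicate plates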
Kir21 sel = tests whether KCNK9 modulators also affect mouse Kir2.1. shares compounds with KCNK9 inh. Kir2.1 cells, FluxOR thallium flux fluorescence. inhibition, % at 10 µM. 4,900 tested, 4% active;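 active means thallium signal drop more than 5 SD beyond the mean of the no-compound control wells, seen in both duplicate plates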;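 further: signal is fluorescence rise after thallium addition divided by baseline fluorescence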
HEK293 Tl ctr = second check of KCNK9 modulator effects in non-induced HEK293 cells | 4,900 tested, 40% active | shares compounds with KCNK9 inh | AID 492997 | inhibition, % at 10 µM | FluxOR thallium flux;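 active means thallium signal drop beyond 5 SD of the untreated control mean, on both duplicate plates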
KCNK3 inh conf = human KCNK3 channel inhibition, confirmation assay; shares compounds with KCNK3 block; CHO-KCNK3 thallium flux, FluxOR fluorescence; 0% buffer, 100% carvedilol maximal block; ratio percent of control, % at 10 µM; 2,400 tested, 99% active; AID 651638;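 active means ratio percent of control, averaged over triplicates, above buffer control mean plus 5 SD, cut at about 64% in these data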;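 further: ratio is the fluorescence rise from min to max over baseline after thallium stimulus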
KCNK3 noninduced = KCNK3 inhibitor counter-screen hit in non-induced cells. non-induced KCNK3 parental cells, FluxOR thallium flux; stronger effect = lower value. AID 651747. 2,400 tested, 40% active. shares compounds with KCNK3 block. thallium flux ratio (lower = more inhibition) at 10 µM;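 active means thallium flux ratio, averaged over three wells, more than 5 SD below the buffer control mean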;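 further: host cells are CHO cells without KCNK3 induction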
Large screens that a line does not name were inactive (follow-up assays come after a bar, where shown).

COc1cc(/C=C2\C(=N)N3N=C(S(C)(=O)=O)SC3=NC2=O)ccc1OCCOc1ccc(C)cc1	KCNQ1 inh 10, KCNK3 block -9.1 | KCNK9 block conf inactive | Kir21 sel inactive | HEK293 Tl ctr inactive | KCNK3 inh conf 75 | KCNK3 noninduced 0.16
COc1ccc(/C=N/NC(=O)c2ccoc2C)cc1COc1c(C)cccc1C	KCNQ1 inh 12, KCNK9 inh -11.4, KCNK3 block -12.8 | KCNK9 block conf 47.5% | Kir21 sel inactive | HEK293 Tl ctr inactive | KCNK3 inh conf 113.0 | KCNK3 noninduced 0.138
Cc1ccccc1-n1c(=O)c2ccccc2n2nnnc12	none
COc1ccccc1C1CCN(c2cc(O)ccc2[N+](=O)[O-])CC1	KCNQ1 inh 11, KCNK9 inh -11, KCNK3 block -10 | KCNK9 block conf 55% | Kir21 sel inactive | HEK293 Tl ctr 44% | KCNK3 inh conf 111 | KCNK3 noninduced inactive
CC1CN(c2oc(COc3ccc(Cl)cc3Cl)nc2C#N)CC(C)O1 (stereo unspecified)	none | KCNK9 block conf inactive | Kir21 sel inactive | HEK293 Tl ctr inactive
CCOc1ccc2[nH]c3c(=O)n(CCC4=CCCCC4)cnc3c2c1	none | KCNK9 block conf inactive | Kir21 sel inactive | HEK293 Tl ctr inactive
COc1ccc2c(c1)CCc1cn3nc(C)cc3nc1-2	none | KCNK9 block conf inactive | Kir21 sel inactive | HEK293 Tl ctr inactive
NC(=S)N/N=C\c1c(OCc2ccccc2Cl)ccc2ccccc12	KCNK9 inh -10, KCNK3 block -9.5 | KCNK9 block conf 46% | Kir21 sel inactive | HEK293 Tl ctr inactive | KCNK3 inh conf 101 | KCNK3 noninduced inactive
COc1ccc(C2c3[nH]c4ccccc4c3CCN2Cc2ccoc2)c(F)c1 (stereo unspecified)	none | KCNK9 block conf inactive | Kir21 sel inactive | HEK293 Tl ctr inactive
CN(C)CCNC(=O)c1c(CSc2ccc(Cl)cc2)noc1C(=O)NCc1ccccc1	none
CCOc1ccccc1OCCCOc1ccc([N+](=O)[O-])cc1Cl	KCNK3 block -9.8 | KCNK3 inh conf 110 | KCNK3 noninduced inactive
COc1ccccc1/C=C(/CC(=O)NCc1ccc2c(c1)OCO2)c1nc2ccccc2s1	KCNK9 inh -12, KCNK3 block -9.3 | KCNK9 block conf 56% | Kir21 sel inactive | HEK293 Tl ctr 29% | KCNK3 inh conf 125 | KCNK3 noninduced 0.14
COc1ccc(/C=N/NC(=O)c2cccc(NC(=O)c3ccccc3Cl)c2)c(OC)c1	KCNK9 inh -12, KCNK3 block -10 | KCNK9 block conf 49% | Kir21 sel inactive | HEK293 Tl ctr inactive | KCNK3 inh conf 106 | KCNK3 noninduced inactive
Cc1nn(Cc2ccc(C(=O)Nc3nc4c(C)cccc4s3)o2)c(C)c1Br	KCNK9 inh -14, KCNK3 block -9.9 | KCNK9 block conf 44% | Kir21 sel inactive | HEK293 Tl ctr inactive | KCNK3 inh conf 88 | KCNK3 noninduced inactive
COc1cc2c(cc1NC(=O)CSc1ccc(Cl)cc1)oc1ccccc12	none
COc1ccc(/C=N/NC(=O)c2cccc(C(=O)N/N=C/c3ccc(OC)c(OC)c3)n2)cc1OC	none
COCCN(CCOC)S(=O)(=O)c1ccc(C(=O)Nc2ccc(S(=O)(=O)Nc3nccc(C)n3)cc2)cc1	KCNK3 block -8.94 | KCNK3 inh conf 70.3 | KCNK3 noninduced inactive
Cc1ccc(NC(=O)CN(C)C(=O)c2cccc(Br)c2)cc1	none
Cc1ccc(C2=N/C(=C\c3cccc(F)c3)C(=O)O2)cc1	none
O=C(N/N=C/c1cccc(Oc2ccccc2)c1)c1cccc(Br)c1	hERG protect 5.6, KCNK9 inh -11, KCNK3 block -11 | KCNK9 block conf 54% | Kir21 sel inactive | HEK293 Tl ctr 26% | KCNK3 inh conf 99 | KCNK3 noninduced 0.16
COc1cccc(/C=C2\SC(=O)N(CCC(=O)N3CCCCC3CCO)C2=O)c1 (stereo unspecified)	KCNK3 block -11 | KCNK3 inh conf 78 | KCNK3 noninduced inactive
Cc1cc(-c2nn(-c3ccccc3F)cc2CN2CCC(O)CC2)c(C)s1	none
C/C(N)=C(/C#N)C(=O)COC(=O)c1cc(-c2ccc(Br)cc2)nc2ccccc12	none
Cc1cc(NC(=S)N(CCN2CCCCC2)Cc2ccco2)ccc1Cl	KCNK9 inh -8.2, KCNK3 block -11 | KCNK9 block conf 25% | Kir21 sel inactive | HEK293 Tl ctr 28% | KCNK3 inh conf 108 | KCNK3 noninduced inactive
Cc1cc(C)c2nc(C)cc(N/N=C/c3ccc(O)cc3)c2c1	KCNQ1 inh 10, KCNK9 inh -15, Kir21 inh -10, KCNK3 block -12 | KCNK9 block conf 72% | Kir21 sel 36% | HEK293 Tl ctr inactive | KCNK3 inh conf 135 | KCNK3 noninduced 0.12
Cc1ccc(-n2c(C)cc(C(=O)Cn3nc(C(=O)O)c4ccccc4c3=O)c2C)cc1	none
CCCn1c(SCC#N)nc2c(c1=O)C1(CCCC1)Cc1ccccc1-2	KCNK9 inh -9.9, KCNK3 block -10 | KCNK9 block conf 52% | Kir21 sel inactive | HEK293 Tl ctr 29% | KCNK3 inh conf 95 | KCNK3 noninduced inactive
O=C(c1cccc(C(F)(F)F)c1)C1CCCN(C(=O)CN2CCCC2=O)C1 (stereo unspecified)	none
O=[N+]([O-])c1ccc(N2CCCCCC2)c([N+](=O)[O-])c1	none
Cc1ccc(NC2CCCN(C(=O)C3CCCC3)C2)cc1C (stereo unspecified)	none | KCNK9 block conf inactive | Kir21 sel inactive | HEK293 Tl ctr inactive
CCNc1nc(NCC)nc(Oc2ccc(OCc3ccccc3)nn2)n1	none (no result: KCNK3 block)
O=C(CCCOc1ccc(Br)cc1)NNC(=O)c1ccncc1	none
C=C(C)COc1ccc(-c2ncnc(C(F)(F)F)c2-c2ccc(OC)cc2)c(O)c1	KCNK3 block -9.2 | KCNK9 block conf inactive | Kir21 sel inactive | HEK293 Tl ctr inactive | KCNK3 inh conf 109 | KCNK3 noninduced 0.15
O=C(OCc1ccc2c(c1)OCO2)c1cccc(S(=O)(=O)N2CCCCC2)c1	KCNK9 inh -19, KCNK3 block -9.3 | KCNK9 block conf 72% | Kir21 sel inactive | HEK293 Tl ctr 30% | KCNK3 inh conf 114 | KCNK3 noninduced inactive
